Reference: ChEMBL document CHEMBL3865820, “Bioactive Dibenzo-α-pyrone Derivatives from the Endophytic Fungus Rhizopycnis vagum Nitaf22” (J Nat Prod, 2016)
pIC50: −log10 of the molar value. ≈ marks a conversion by molar mass, not a printed value.

Assays:
[1] = system: Pseudomonas amygdali pv. lachrymans; assay: Antibacterial activity against Pseudomonas lachrymans ATCC 11921 by broth dilution colorimetric assay; assay type: functional
Method in brief: (§1)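 Modified broth dilution colorimetric assay in 96-well plates, run against a plant- and human-pathogen panel. Both MIC and median inhibitory concentration (IC50) were determined. Streptomycin sulfate served as the positive control.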

[2] = system: Staphylococcus haemolyticus; assay: Antibacterial activity against Staphylococcus haemolyticus ATCC 29970 by broth dilution colorimetric assay; assay type: functional; method in brief: as §1
[3] = Cytotoxicity against human A375 cells by MTT assay; assay type: functional, cell-based; details: A-375
Method in brief: (§2)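 Microculture tetrazolium (MTT) assay on a panel of human carcinoma cell lines: colon HCT-116, hepatocellular HepG2, gastric BGC-823, NSCLC NCI-H1650, ovarian A2780, melanoma A375, lung adenocarcinoma A549, breast MCF-7 and pancreatic Capan2. IC50 values are reported in μM.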

[4] = system: Agrobacterium tumefaciens; assay: Antibacterial activity against Agrobacterium tumefaciens ATCC 11158 by broth dilution colorimetric assay; assay type: functional; method in brief: as §1
Pyricularia oryzae = assay: Antifungal activity against Magnaporthe oryzae assessed as inhibition of spore germination after 8 hrs by microscopic analysis; assay type: functional
Method in brief: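 Spores taken from 7-day-old M. oryzae cultures (2 × 10^6 spores per mL). Compound in 10% aqueous ethanol was mixed 1:1 with the spore suspension on a concave slide and kept in a dark moist chamber at 25 °C for 8 h. Germination was counted by microscope. Inhibition % = [(Gc − Gt)/Gc] × 100 against 10% ethanol control, with triplicates. IC50 was obtained by linear regression; carbendazim served as positive control.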

[5] = Cytotoxicity against human A549 cells by MTT assay; assay type: functional, cell-based; method in brief: as §2
[6] = system: Xanthomonas euvesicatoria; assay: Antibacterial activity against Xanthomonas vesicatoria ATCC 11633 by broth dilution colorimetric assay; assay type: functional; method in brief: as §1
[7] = Antibacterial activity against Ralstonia solanacearum ATCC 11696 by broth dilution colorimetric assay; assay type: functional, Ralstonia solanacearum K60-1
Method in brief: (§3)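 Modified broth dilution colorimetric assay in 96-well plates, reporting both minimum inhibitory concentration (MIC) and median inhibitory concentration (IC50). Streptomycin sulfate served as positive control.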

Bacillus subtilis [8] = assay: Antibacterial activity against Bacillus subtilis ATCC 11562 by broth dilution colorimetric assay; assay type: functional; method in brief: as §1
[9] = Cytotoxicity against human Capan2 cells by MTT assay; assay type: functional, cell-based; details: Capan-2; method in brief: as §2
[10] = Cytotoxicity against human HCT116 cells by MTT assay; assay type: functional, cell-based; details: HCT-116; method in brief: as §2
[11] = Cytotoxicity against human MCF7 cells by MTT assay; assay type: functional, cell-based; method in brief: as §2
[12] = Cytotoxicity against human HepG2 cells by MTT assay; assay type: functional, cell-based; method in brief: as §2
[13] = Cytotoxicity against human NCI-H1650 cells by MTT assay; assay type: functional, cell-based; method in brief: as §2
[14] = Cytotoxicity against human BGC823 cells by MTT assay; assay type: functional, cell-based; details: BGC-823; method in brief: as §2
[15] = Cytotoxicity against human A2780 cells by MTT assay; assay type: functional, cell-based; method in brief: as §2
[16] = system: Agrobacterium tumefaciens; assay: Antibacterial activity against Agrobacterium tumefaciens ATCC 11158 after 24 hrs by MTT based broth dilution colorimetric assay; assay type: functional; details: ATCC 11158, 24 h
[17] = system: Xanthomonas euvesicatoria; assay: Antibacterial activity against Xanthomonas vesicatoria ATCC 11633 after 24 hrs by MTT based broth dilution colorimetric assay; assay type: functional; details: ATCC 11633, 24 h; method in brief: as §3
Bacillus subtilis [18] = assay: Antibacterial activity against Bacillus subtilis ATCC 11562 after 24 hrs by MTT based broth dilution colorimetric assay; assay type: functional; details: ATCC 11562, 24 h
[19] = system: Pseudomonas amygdali pv. lachrymans; assay: Antibacterial activity against Pseudomonas lachrymans ATCC 11921 after 24 hrs by MTT based broth dilution colorimetric assay; assay type: functional; details: ATCC 11921, 24 h; method in brief: as §3

Row | SMILES | IC50 [1] [mg/L] | MIC [1] [mg/L] | MIC [2] [mg/L] | pIC50 [3] | IC50 [4] [mg/L] | MIC [4] [mg/L] | IC50 (Pyricularia oryzae) [mg/L] | pIC50 [5] | MIC [6] [mg/L] | MIC [7] [mg/L] | IC50 (Bacillus subtilis [8]) [mg/L] | MIC (Bacillus subtilis [8]) [mg/L] | pIC50 [9] | pIC50 [10] | pIC50 [11] | IC50 [6] [mg/L] | IC50 [7] [mg/L] | also measured
1 | COc1cc(O)c2c(=O)oc3c(c2c1)[C@@](C)(O)C[C@@H](OC)[C@@]31C[C@@H](O)C(=O)O1 | 44.7 (≈ 114 µM) | 100 (≈ 255 µM) | > 200 | < 4.30 | 56.7 (≈ 145 µM) | 100 (≈ 255 µM) | > 200 | < 4.30 | > 200 | > 200 | 45.5 (≈ 116 µM) | 75 (≈ 191 µM) | < 4.30 | < 4.30 | < 4.30 |  |  | 
2 | COC1=C[C@](C)(O)c2c(oc(=O)c3c(O)cc(OC)cc23)C1=O |  | > 200 | > 200 | < 4.30 |  | > 200 | 82.1 (≈ 258 µM) | < 4.30 | > 200 | > 200 |  | > 200 | < 4.30 | < 4.30 | < 4.30 |  |  | 
3 | COc1cc(O)c2c(=O)oc3c(c2c1)[C@@](C)(O)C[C@H](OC)[C@@]31C[C@@H](O)C(=O)O1 |  | > 200 | > 200 |  |  | > 200 |  |  | > 200 | > 200 |  | > 200 |  |  |  |  |  | 
4 | COc1cc(O)c2c(=O)oc3c(c2c1)[C@@](C)(O)C(Cl)=C(O)C3=O | 4.3 (≈ 12.7 µM) | 25 (≈ 73.8 µM) | 25 (≈ 73.8 µM) | < 4.30 | 47.3 (≈ 140 µM) | 100 (≈ 295 µM) |  | 4.59 | 100 (≈ 295 µM) | 50 (≈ 148 µM) | 44.6 (≈ 132 µM) | 100 (≈ 295 µM) | < 4.30 | 4.43 | < 4.30 | 52.5 (≈ 155 µM) | 36.5 (≈ 108 µM) | IC50 [2]: 7 mg/L (≈ 20.7 µM)
5 | COc1cc(O)c2c(=O)oc3c(O)c(OC)c(Cl)c(C)c3c2c1 | 16.4 (≈ 48.7 µM) | 50 (≈ 148 µM) | 50 (≈ 148 µM) |  | 15 (≈ 44.5 µM) | 50 (≈ 148 µM) | > 200 |  | 50 (≈ 148 µM) | 50 (≈ 148 µM) | 22.4 (≈ 66.5 µM) | 50 (≈ 148 µM) |  | < 5.00 |  | 15.9 (≈ 47.2 µM) | 24.2 (≈ 71.9 µM) | pIC50 [12]: < 5.00; IC50 [2]: 26.7 mg/L (≈ 79.3 µM); pIC50 [13]: < 5.00; pIC50 [14]: < 5.00; pIC50 [15]: < 5.00
6 | COc1cc(O)c2c(=O)oc3cc(O)c(Cl)c(C)c3c2c1 |  |  |  | < 4.30 |  |  |  | < 4.30 |  |  |  |  | < 4.30 | < 4.30 | < 4.30 |  |  | IC50 [16]: 16.7 to 34.3 mg/L (≈ 54.5 to 112 µM); IC50 [17]: 16.7 to 34.3 mg/L (≈ 54.5 to 112 µM); IC50 (Bacillus subtilis [18]): 16.7 to 34.3 mg/L (≈ 54.5 to 112 µM); IC50 [19]: 16.7 to 34.3 mg/L (≈ 54.5 to 112 µM)
7 | Cc1c(Cl)c(O)cc2oc(=O)c3c(O)cc(O)cc3c12 |  | > 200 | > 200 |  | 16.3 (≈ 55.7 µM) | 50 (≈ 171 µM) | 9.9 (≈ 33.8 µM) |  | 75 (≈ 256 µM) | 50 (≈ 171 µM) | 18.6 (≈ 63.6 µM) | 50 (≈ 171 µM) |  | < 5.00 |  | 22.7 (≈ 77.6 µM) | 12.4 (≈ 42.4 µM) | pIC50 [12]: < 5.00; pIC50 [13]: < 5.00; pIC50 [14]: < 5.00; pIC50 [15]: < 5.00
